According to publication PMC2834874 (Bioorganic & medicinal chemistry letters, 2010):

Key:
Format in all cases: cell-based
M3 = M3 (Homo sapiens, UniProt P20309); experiment: Potentiation of ~EC20 ACh, calcium mobilization in M3 CHO cells
Method in brief: (§1)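 Potentiation of an ~EC20 ACh response read as intracellular calcium mobilization in CHO cells expressing single receptor subtypes. M2 and M4 lines are co-transfected with chimeric Gqi5 to couple to calcium, while M3 and M5 lines are used directly. Data are means of independent determinations.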

M5 = target: T1, M5 (Homo sapiens, UniProt P08912); experiment: Potentiation of ~EC20 ACh, calcium mobilization in M5 CHO cells
T1 sequence (P08912 1-532): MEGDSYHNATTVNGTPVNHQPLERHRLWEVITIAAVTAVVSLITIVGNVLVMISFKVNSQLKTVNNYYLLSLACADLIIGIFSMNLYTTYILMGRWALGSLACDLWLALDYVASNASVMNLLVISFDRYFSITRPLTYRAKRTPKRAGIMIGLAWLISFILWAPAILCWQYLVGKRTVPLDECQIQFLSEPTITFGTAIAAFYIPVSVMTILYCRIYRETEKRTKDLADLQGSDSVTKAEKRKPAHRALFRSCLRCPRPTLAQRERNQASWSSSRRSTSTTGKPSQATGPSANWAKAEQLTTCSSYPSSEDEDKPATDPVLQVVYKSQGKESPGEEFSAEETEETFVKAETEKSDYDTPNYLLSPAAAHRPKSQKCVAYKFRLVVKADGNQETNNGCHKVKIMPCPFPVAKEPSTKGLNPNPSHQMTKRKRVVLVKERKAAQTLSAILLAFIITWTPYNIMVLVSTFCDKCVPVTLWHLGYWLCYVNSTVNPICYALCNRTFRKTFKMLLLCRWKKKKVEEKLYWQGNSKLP
Method in brief: as §1

M1 [1] = target: T2, M1 (Homo sapiens, UniProt P11229); experiment: ACh CRC fold-shift experiments, calcium mobilization in M1 CHO cells
T2 sequence (P11229 1-460): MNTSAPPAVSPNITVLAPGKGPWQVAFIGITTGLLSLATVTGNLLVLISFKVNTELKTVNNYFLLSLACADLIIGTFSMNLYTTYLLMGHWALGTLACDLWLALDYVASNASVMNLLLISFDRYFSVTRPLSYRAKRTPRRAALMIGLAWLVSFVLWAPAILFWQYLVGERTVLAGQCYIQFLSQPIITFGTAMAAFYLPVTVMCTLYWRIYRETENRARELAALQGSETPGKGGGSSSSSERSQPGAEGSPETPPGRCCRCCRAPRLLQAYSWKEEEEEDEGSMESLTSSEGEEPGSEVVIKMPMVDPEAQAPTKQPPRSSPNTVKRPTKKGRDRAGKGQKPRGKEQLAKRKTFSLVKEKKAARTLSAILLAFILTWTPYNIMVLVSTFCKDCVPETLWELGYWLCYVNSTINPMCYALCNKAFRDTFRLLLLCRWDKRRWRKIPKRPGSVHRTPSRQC
Method in brief: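 ACh concentration-response curve run alone and with the test compound at 10 μM or 30 μM. Intracellular calcium mobilization measured in CHO cells expressing M1. The fold leftward shift of the ACh curve is taken, and intrinsic allosteric agonism is recorded from the response to compound alone. Values are means of at least three independent determinations.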

M1 [2] = target: T2, M1; conditions: M1 EC50 ratio
M2 = target: T3, M2 (Homo sapiens, UniProt P08172); experiment: Potentiation of ~EC20 ACh, calcium mobilization in M2/Gqi5 CHO cells; conditions: up to 30 μM
T3 sequence (P08172 1-466): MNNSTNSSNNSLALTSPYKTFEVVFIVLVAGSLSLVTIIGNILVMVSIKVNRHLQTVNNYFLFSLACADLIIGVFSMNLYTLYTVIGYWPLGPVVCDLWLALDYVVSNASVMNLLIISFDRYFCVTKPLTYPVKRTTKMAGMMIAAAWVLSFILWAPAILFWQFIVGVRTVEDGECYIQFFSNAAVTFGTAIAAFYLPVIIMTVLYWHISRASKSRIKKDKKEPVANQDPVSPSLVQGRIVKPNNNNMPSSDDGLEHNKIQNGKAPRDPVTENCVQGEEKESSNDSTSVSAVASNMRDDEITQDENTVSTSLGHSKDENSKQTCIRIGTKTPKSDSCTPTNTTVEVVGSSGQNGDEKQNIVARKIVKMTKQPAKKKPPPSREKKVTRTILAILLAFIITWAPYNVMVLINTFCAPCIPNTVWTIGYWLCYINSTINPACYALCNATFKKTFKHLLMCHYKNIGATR
Method in brief: as §1

M4 = target: T4, M4 (Homo sapiens, UniProt P08173); experiment: Potentiation of ~EC20 ACh, calcium mobilization in M4/Gqi5 CHO cells; conditions: up to 30 μM
T4 sequence (P08173 1-479): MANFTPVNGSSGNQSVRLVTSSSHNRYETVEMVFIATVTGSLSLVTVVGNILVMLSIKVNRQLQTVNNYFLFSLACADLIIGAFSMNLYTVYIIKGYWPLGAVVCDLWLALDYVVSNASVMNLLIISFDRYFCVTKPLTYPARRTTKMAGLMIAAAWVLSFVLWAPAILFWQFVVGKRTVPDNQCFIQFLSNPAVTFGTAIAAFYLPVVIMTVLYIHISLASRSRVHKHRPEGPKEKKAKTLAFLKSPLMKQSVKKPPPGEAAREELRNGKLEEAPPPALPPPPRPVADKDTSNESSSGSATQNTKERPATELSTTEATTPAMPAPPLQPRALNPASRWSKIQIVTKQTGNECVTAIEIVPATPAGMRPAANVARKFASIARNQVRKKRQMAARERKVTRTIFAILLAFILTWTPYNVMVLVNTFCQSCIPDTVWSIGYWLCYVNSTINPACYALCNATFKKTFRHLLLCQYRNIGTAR
Method in brief: as §1

Chain of M3 (P20309 whole entry): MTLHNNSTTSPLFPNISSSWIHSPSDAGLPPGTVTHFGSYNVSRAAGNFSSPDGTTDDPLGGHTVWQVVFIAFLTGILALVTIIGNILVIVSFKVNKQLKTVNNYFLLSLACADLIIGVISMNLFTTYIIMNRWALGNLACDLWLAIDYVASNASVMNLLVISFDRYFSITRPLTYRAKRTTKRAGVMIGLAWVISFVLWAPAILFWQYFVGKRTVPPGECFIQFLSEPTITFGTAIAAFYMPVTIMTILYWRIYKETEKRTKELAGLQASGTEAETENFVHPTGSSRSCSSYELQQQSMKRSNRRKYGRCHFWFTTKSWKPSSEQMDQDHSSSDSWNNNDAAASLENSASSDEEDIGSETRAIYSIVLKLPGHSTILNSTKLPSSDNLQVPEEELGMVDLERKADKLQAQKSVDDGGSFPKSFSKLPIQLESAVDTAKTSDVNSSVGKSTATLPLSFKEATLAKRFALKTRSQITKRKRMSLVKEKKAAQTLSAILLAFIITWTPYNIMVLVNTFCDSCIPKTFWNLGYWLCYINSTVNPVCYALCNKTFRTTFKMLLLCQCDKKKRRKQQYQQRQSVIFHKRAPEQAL

selectivity versus M3 (M3; CRC in presence of ~EC20 ACh)	selectivity versus M5 (M5; CRC in presence of ~EC20 ACh)	Fold-shift of the ACh CRC at M5 (M1 [1]; 10 μM compound)	intrinsic allosteric agonism (M1 [1]; M1 fold-shift experiment, at 30 μM) [%]	increase in potency over VU0365137 (9a) (M1 [2])	activation of M2 (M2)	activation of M3 (M3; up to 30 μM)	activation of M4 (M4)	activation of M5 (M5; up to 30 μM)	Fold-shift of the ACh CRC at M5 (M1 [1]; 30 μM compound)	SMILES
good selectivity	good selectivity	approximately 5 fold	~30							Cn1cc(-c2ccc(CN3C(=O)C(=O)c4ccccc43)cc2)cn1 [Compound 9a]
				three-fold increase	minimal/no activation	minimal/no activation	minimal/no activation	minimal/no activation	approximately 3 fold	Cn1cc(-c2ccc(CN3C(=O)C(=O)c4ccccc43)c(F)c2)cn1 [Compound 12a]
